{"source": "paper PMC5760440", "about": "(Journal of immunology (Baltimore, Md. : 1950), 2017)", "key": {"[1]": {"system": "LNCs", "test": "Cytokine secretion by restimulated LNCs, cytokine bead array", "type": "cell-based, mouse", "conditions": "supernatants of LNCs from mice immunized with the named peptide (Fig. S2c)"}, "[2]": {"system": "A/J mice", "test": "Induction of myocarditis by immunization with SERCA2a peptides, histology", "type": "in vivo, mouse", "conditions": "individual peptide/CFA + PT; for Total inflammatory foci (Mean ± SEM): day 21, H&E heart sections; for Severity of lesions, Atria, Number of animals affected (%), Mild / Severity of lesions, Ventricle, Number of animals affected (%), Mild / Severity of lesions, Atria, Number of animals affected (%), Normal / Severity of lesions, Ventricle, Number of animals affected (%), Normal / Severity of lesions, Atria, Number of animals affected (%), Severe / Severity of lesions, Ventricle, Number of animals affected (%), Severe: day 21, H&E; for Severity of lesions, Atria, Number of animals affected (%), Mild / Severity of lesions, Ventricle, Number of animals affected (%), Mild: mild = 1–5 foci; for Severity of lesions, Atria, Number of animals affected (%), Normal / Severity of lesions, Ventricle, Number of animals affected (%), Normal: normal = 0 foci; for Severity of lesions, Atria, Number of animals affected (%), Severe / Severity of lesions, Ventricle, Number of animals affected (%), Severe: severe = 26 foci and above", "how_it_was_run": "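Mice got peptide/CFA emulsion (M. tuberculosis H37RA extract 5 mg/ml), 50–100 μg individual peptide, s.c. at inguinal and sternum sites on days 0 and 7. Pertussis toxin 100 ng/mouse i.p. on days 0 and 2. Controls: untreated, CFA+PT. Organs harvested day 21, formalin-fixed, 5 μm H&E sections ~150 μm apart. Blinded foci counts scored 0 / 1–5 / 6–25 / ≥26.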"}}, "note": "Ends that are not written are not given here.", "data": [{"substance": "SERCA2a 31-50: N-terminally acetylated 20-mer peptide of SERCA2a, residues 31-50 (Ac-KLKERWGSNELPAEEGKTLL; UniProt P16615 31-50, looked up, fragment)", "values": [{"measurement": "Cytokine pattern of peptides inducing mild disease", "setting": "[1]", "result": "produced mainly IFN-γ"}, {"measurement": "Total inflammatory foci (Mean ± SEM)", "setting": "[2]; SEM", "result": "8.00 ± 0.00"}, {"measurement": "Severity of lesions, Atria, Number of animals affected (%), Mild", "setting": "[2]", "result": "0 (0) %"}, {"measurement": "Severity of lesions, Ventricle, Number of animals affected (%), Mild", "setting": "[2]", "result": "0 (0) %"}, {"measurement": "Severity of lesions, Atria, Number of animals affected (%), Normal", "setting": "[2]", "result": 5}, {"measurement": "Severity of lesions, Ventricle, Number of animals affected (%), Normal", "setting": "[2]", "result": 4}, {"measurement": "Severity of lesions, Atria, Number of animals affected (%), Severe", "setting": "[2]", "result": "0 (0) %"}, {"measurement": "Severity of lesions, Ventricle, Number of animals affected (%), Severe", "setting": "[2]", "result": "0 (0) %"}]}, {"substance": "SERCA2a 161-180: N-terminally acetylated 20-mer peptide of SERCA2a, residues 161-180 (Ac-ADIRLTSIKSTTLRVDQSIL; UniProt P16615 161-180, looked up, fragment)", "values": [{"measurement": "Cytokine pattern of peptides inducing mild disease", "setting": "[1]", "result": "underproduction of both IFN-γ and IL-17A"}, {"measurement": "Total inflammatory foci (Mean ± SEM)", "setting": "[2]; SEM", "result": "2.50 ± 0.64"}, {"measurement": "Severity of lesions, Ventricle, Number of animals affected (%), Mild", "setting": "[2]", "result": "3 (30) %"}, {"measurement": "Severity of lesions, Atria, Number of animals affected (%), Normal", "setting": "[2]", "result": 6}, {"measurement": "Severity of lesions, Ventricle, Number of animals affected (%), Normal", "setting": "[2]", "result": 7}, {"measurement": "Severity of lesions, Atria, Number of animals affected (%), Severe", "setting": "[2]", "result": "0 (0) %"}, {"measurement": "Severity of lesions, Ventricle, Number of animals affected (%), Severe", "setting": "[2]", "result": "0 (0) %"}]}, {"substance": "SERCA2a 171-190: N-terminally acetylated 20-mer peptide of SERCA2a, residues 171-190 (Ac-TTLRVDQSILTGESVSVIKH; UniProt P16615 171-190, looked up, fragment)", "values": [{"measurement": "Total inflammatory foci (Mean ± SEM)", "setting": "[2]; SEM", "result": "2.00 ± 0.00"}, {"measurement": "Severity of lesions, Atria, Number of animals affected (%), Mild", "setting": "[2]", "result": "1 (20) %"}, {"measurement": "Severity of lesions, Ventricle, Number of animals affected (%), Mild", "setting": "[2]", "result": "1 (20) %"}, {"measurement": "Severity of lesions, Atria, Number of animals affected (%), Normal", "setting": "[2]", "result": 4}, {"measurement": "Severity of lesions, Ventricle, Number of animals affected (%), Normal", "setting": "[2]", "result": 4}, {"measurement": "Severity of lesions, Atria, Number of animals affected (%), Severe", "setting": "[2]", "result": "0 (0) %"}, {"measurement": "Severity of lesions, Ventricle, Number of animals affected (%), Severe", "setting": "[2]", "result": "0 (0) %"}]}, {"substance": "SERCA2a 311-330: N-terminally acetylated 20-mer peptide of SERCA2a, residues 311-330 (Ac-LPAVITTCLALGTRRMAKKN; UniProt P16615 311-330, looked up, fragment)", "values": [{"measurement": "Total inflammatory foci (Mean ± SEM)", "setting": "[2]", "result": 0}, {"measurement": "Severity of lesions, Atria, Number of animals affected (%), Mild", "setting": "[2]", "result": "0 (0) %"}, {"measurement": "Severity of lesions, Ventricle, Number of animals affected (%), Mild", "setting": "[2]", "result": "0 (0) %"}, {"measurement": "Severity of lesions, Atria, Number of animals affected (%), Normal", "setting": "[2]", "result": 5}, {"measurement": "Severity of lesions, Ventricle, Number of animals affected (%), Normal", "setting": "[2]", "result": 5}, {"measurement": "Severity of lesions, Atria, Number of animals affected (%), Severe", "setting": "[2]", "result": "0 (0) %"}, {"measurement": "Severity of lesions, Ventricle, Number of animals affected (%), Severe", "setting": "[2]", "result": "0 (0) %"}]}, {"substance": "SERCA2a 471-490: N-terminally acetylated 20-mer peptide of SERCA2a, residues 471-490 (Ac-CNSVIKQLMKKEFTLEFSRD; UniProt P16615 471-490, looked up, fragment)", "values": [{"measurement": "Total inflammatory foci (Mean ± SEM)", "setting": "[2]", "result": 0}, {"measurement": "Severity of lesions, Atria, Number of animals affected (%), Mild", "setting": "[2]", "result": "0 (0) %"}, {"measurement": "Severity of lesions, Ventricle, Number of animals affected (%), Mild", "setting": "[2]", "result": "0 (0) %"}, {"measurement": "Severity of lesions, Atria, Number of animals affected (%), Normal", "setting": "[2]", "result": 5}, {"measurement": "Severity of lesions, Ventricle, Number of animals affected (%), Normal", "setting": "[2]", "result": 5}, {"measurement": "Severity of lesions, Atria, Number of animals affected (%), Severe", "setting": "[2]", "result": "0 (0) %"}, {"measurement": "Severity of lesions, Ventricle, Number of animals affected (%), Severe", "setting": "[2]", "result": "0 (0) %"}]}, {"substance": "SERCA2a 481-500: N-terminally acetylated 20-mer peptide of SERCA2a, residues 481-500 (Ac-KEFTLEFSRDRKSMSVYCTP; UniProt P16615 481-500, looked up, fragment)", "values": [{"measurement": "Total inflammatory foci (Mean ± SEM)", "setting": "[2]", "result": 0}, {"measurement": "Severity of lesions, Atria, Number of animals affected (%), Mild", "setting": "[2]", "result": "0 (0) %"}, {"measurement": "Severity of lesions, Ventricle, Number of animals affected (%), Mild", "setting": "[2]", "result": "0 (0) %"}, {"measurement": "Severity of lesions, Atria, Number of animals affected (%), Normal", "setting": "[2]", "result": 5}, {"measurement": "Severity of lesions, Ventricle, Number of animals affected (%), Normal", "setting": "[2]", "result": 5}, {"measurement": "Severity of lesions, Atria, Number of animals affected (%), Severe", "setting": "[2]", "result": "0 (0) %"}, {"measurement": "Severity of lesions, Ventricle, Number of animals affected (%), Severe", "setting": "[2]", "result": "0 (0) %"}]}, {"substance": "SERCA2a 591-610: N-terminally acetylated 20-mer peptide of SERCA2a, residues 591-610 (Ac-TFVGCVGMLDPPRIEVASSV; UniProt P16615 591-610, looked up, fragment)", "values": [{"measurement": "Total inflammatory foci (Mean ± SEM)", "setting": "[2]", "result": 0}, {"measurement": "Severity of lesions, Atria, Number of animals affected (%), Mild", "setting": "[2]", "result": "0 (0) %"}, {"measurement": "Severity of lesions, Ventricle, Number of animals affected (%), Mild", "setting": "[2]", "result": "0 (0) %"}, {"measurement": "Severity of lesions, Atria, Number of animals affected (%), Normal", "setting": "[2]", "result": 5}, {"measurement": "Severity of lesions, Ventricle, Number of animals affected (%), Normal", "setting": "[2]", "result": 5}, {"measurement": "Severity of lesions, Atria, Number of animals affected (%), Severe", "setting": "[2]", "result": "0 (0) %"}, {"measurement": "Severity of lesions, Ventricle, Number of animals affected (%), Severe", "setting": "[2]", "result": "0 (0) %"}]}, {"substance": "SERCA2a 601-620: N-terminally acetylated 20-mer peptide of SERCA2a, residues 601-620 (Ac-PPRIEVASSVKLCRQAGIRV; UniProt P16615 601-620, looked up, fragment)", "values": [{"measurement": "Total inflammatory foci (Mean ± SEM)", "setting": "[2]", "result": 0}, {"measurement": "Severity of lesions, Atria, Number of animals affected (%), Mild", "setting": "[2]", "result": "0 (0) %"}, {"measurement": "Severity of lesions, Ventricle, Number of animals affected (%), Mild", "setting": "[2]", "result": "0 (0) %"}, {"measurement": "Severity of lesions, Atria, Number of animals affected (%), Normal", "setting": "[2]", "result": 5}, {"measurement": "Severity of lesions, Ventricle, Number of animals affected (%), Normal", "setting": "[2]", "result": 5}, {"measurement": "Severity of lesions, Atria, Number of animals affected (%), Severe", "setting": "[2]", "result": "0 (0) %"}, {"measurement": "Severity of lesions, Ventricle, Number of animals affected (%), Severe", "setting": "[2]", "result": "0 (0) %"}]}, {"substance": "SERCA2a 821-840: N-terminally acetylated 20-mer peptide of SERCA2a, residues 821-840 (Ac-RNPKEPLISGWLFFRYLAIG; UniProt P16615 821-840, looked up, fragment)", "values": [{"measurement": "Total inflammatory foci (Mean ± SEM)", "setting": "[2]", "result": 0}, {"measurement": "Severity of lesions, Atria, Number of animals affected (%), Mild", "setting": "[2]", "result": "0 (0) %"}, {"measurement": "Severity of lesions, Ventricle, Number of animals affected (%), Mild", "setting": "[2]", "result": "0 (0) %"}, {"measurement": "Severity of lesions, Atria, Number of animals affected (%), Normal", "setting": "[2]", "result": 5}, {"measurement": "Severity of lesions, Ventricle, Number of animals affected (%), Normal", "setting": "[2]", "result": 5}, {"measurement": "Severity of lesions, Atria, Number of animals affected (%), Severe", "setting": "[2]", "result": "0 (0) %"}, {"measurement": "Severity of lesions, Ventricle, Number of animals affected (%), Severe", "setting": "[2]", "result": "0 (0) %"}]}, {"substance": "SERCA2a 951-970: N-terminally acetylated 20-mer peptide of SERCA2a, residues 951-970 (Ac-PLPLIFQITPLNVTQWLMVL; UniProt P16615 951-970, looked up, fragment)", "values": [{"measurement": "Total inflammatory foci (Mean ± SEM)", "setting": "[2]; SEM", "result": "40.00 ± 39.00"}, {"measurement": "Severity of lesions, Atria, Number of animals affected (%), Mild", "setting": "[2]", "result": "1 (10) %"}, {"measurement": "Severity of lesions, Ventricle, Number of animals affected (%), Mild", "setting": "[2]", "result": "0 (0) %"}, {"measurement": "Severity of lesions, Atria, Number of animals affected (%), Normal", "setting": "[2]", "result": 8}, {"measurement": "Severity of lesions, Ventricle, Number of animals affected (%), Normal", "setting": "[2]", "result": 9}, {"measurement": "Severity of lesions, Atria, Number of animals affected (%), Severe", "setting": "[2]", "result": "1 (10) %"}, {"measurement": "Severity of lesions, Ventricle, Number of animals affected (%), Severe", "setting": "[2]", "result": "1 (10) %"}]}]}
